# Screens: PubChem BioAssay, The Scripps Research Institute Molecular Screening Center
# M1 ag – activates human CHRM1 receptor | P11229 | CHO-K1 hM1, Fluo-8 calcium fluorescence, agonist mode; 0% DMSO, 100% acetylcholine EC100 | activation, % at 3 µM | actives 0.33% (n = 360,000) | AID 588814;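 active means activation above the run's mean compound activation plus 3 SD, cut at about 16% in these data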;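 further: peak over basal fluorescence ratio within a 140 s kinetic read after compound addition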
# M5 ag – CHRM5 agonism in calcium assay | P08912 | CHO-K1 hM5 cells, Fluo-8 calcium fluorescence; 0% DMSO wells, 100% maximal acetylcholine response | activation, % at 3 µM | actives 0.19% (n = 360,000);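 active means activation above the run's mean over test compounds plus 3 SD, cut at about 23% in these data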;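 further: signal is peak over basal fluorescence ratio across the kinetic read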
# Target sequence (P08912 whole entry, looked up): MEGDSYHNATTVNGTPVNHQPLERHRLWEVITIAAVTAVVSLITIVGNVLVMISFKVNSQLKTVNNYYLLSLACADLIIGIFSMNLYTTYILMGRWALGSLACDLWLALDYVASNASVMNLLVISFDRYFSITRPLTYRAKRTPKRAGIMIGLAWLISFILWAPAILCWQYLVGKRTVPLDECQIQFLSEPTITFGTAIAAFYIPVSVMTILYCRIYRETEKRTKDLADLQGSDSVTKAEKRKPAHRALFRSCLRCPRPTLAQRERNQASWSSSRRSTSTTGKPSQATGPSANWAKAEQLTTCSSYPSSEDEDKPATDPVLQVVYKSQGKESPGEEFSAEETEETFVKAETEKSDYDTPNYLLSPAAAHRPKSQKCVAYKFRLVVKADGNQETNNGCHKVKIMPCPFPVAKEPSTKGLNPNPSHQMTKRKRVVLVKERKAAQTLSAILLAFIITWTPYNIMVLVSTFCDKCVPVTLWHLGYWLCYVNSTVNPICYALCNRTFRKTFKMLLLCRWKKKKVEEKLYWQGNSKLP
# M1 antag – human CHRM1 antagonism. CHO-K1 hM1, Fluo-8 calcium fluorescence, ACh EC80 antagonist. inhibition, % at 3 µM. actives 1.3% (n = 360,000). AID 588852;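 active means percent inhibition above its own plate's cutoff, namely the mean of that plate's compound wells plus 3 SD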;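 further: peak over basal fluorescence ratio during 140 s after agonist addition; 0% = ACh EC80 plus DMSO and 100% = DMSO alone without agonist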
# CHRM1 PAM – positive allosteric modulators of human M1 muscarinic receptor. P11229. CHO-K1 hM1, Fluo-8 calcium fluorescence, ACh EC20; 0% = ACh EC20, 100% = maximal ACh. activation, % at 3 µM. actives 0.088% (n = 360,000). AID 588819; in the data active means activation above about 19%, passing the limit was not always enough
# CHRM5 PAM – positive allosteric modulators of human muscarinic M5 receptor | AID 624038 | P08912 | CHO-K1 hM5, Fluo-8 calcium, ACh EC20 PAM; 0% = ACh EC20, 100% = ACh EC100 | actives 0.3% (n = 360,000) | activation, % at 3 µM;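 active means activation above the run cutoff, the mean activation of all test compounds plus 3 SD, cut at about 18% in these data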
#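 Assay system: CHO-K1 hM5 cells / Incubation: Fluo-8 loading 80 min at 37 °C plus 30 min room temperature / Technique: Fluo-8 calcium dye fluorescence, kinetic read / Repeats: single replicate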
# CHRM5 antagonist – blocks acetylcholine activation of human M5 receptor | P08912 | CHO-hM5 cells, Fluo-8 calcium fluorescence, ACh EC80 | inhibition, % at 3 µM | actives 0.59% (n = 360,000) | AID 624040;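 active means inhibition above a per-plate cutoff, the mean of that plate's test compounds plus 3 SD, cut at about 27% in these data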;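 further: 0% = acetylcholine EC80 with DMSO and 100% = DMSO without agonist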
# * marks the source's active call; other numbers are inactive results; nt = not tested or not shown. In the library only some 2.2% were active in any assay of this set; here they are far more common.
SMILES,M1 ag,M5 ag,M1 antag,CHRM1 PAM,CHRM5 PAM,CHRM5 antagonist
CC(C)CCn1nc(C(=O)OCC(=O)NC(C)c2ccccc2)c2ccccc2c1=O (stereo unspecified),-3,-3,11,-8,2,29*
O=C(Nc1ccc2nc(-c3ccco3)c(-c3ccco3)nc2c1)NC1CC1,-2,0,-18,6,1,-1
CCOc1ccc(CN(C)C(=O)CNC(=O)C2CCCCC2)cc1,-1,-3,-7,15,3,8
Cc1ccc(OCC(=O)Nc2ccncc2)cc1C,3,10,6,-4,-10,3
CCCCCSc1nnc(N)s1,-2,-1,-20,27*,11,-2
COc1ccccc1-c1sc2ccccc2c1-c1ccccc1OC,-2,1,-1,2,-5,14
Nc1ccc(S(=O)(=O)Nc2nc(-c3ccccc3)cc(-c3ccccc3)n2)cc1,-2,1,-13,11,-4,11
O=C(CCN1CCCCC1)c1ccccc1,-3,0,5,-1,-1,0
O=[N+]([O-])c1ccc(Sc2cccc[n+]2[O-])c2nonc12,5,17,44*,-1,-14,41*
c1ccc(Nc2ncnc3sccc23)cc1,-5,-2,-10,14,0,7
Cc1ccc(S(=O)(=O)N2CCN=C2SCc2ccccc2)cc1,-9,-7,3,-1,-8,2
O=c1c2ccc([N+](=O)[O-])cc2ncn1CCOc1cccc(Br)c1,-5,4,3,-8,-10,20
COc1ccc(-c2c(C)c3ccc(O)cc3oc2=O)cc1OC,-1,-1,-4,1,-1,5
CC1CN(C(=O)COC(=O)c2ccc(C#N)cc2)CC(C)O1 (stereo unspecified),0,-3,6,-7,3,-3
CC(C)C(C)N(Cc1cccc(C(=O)O)c1)C(=O)c1ccc2ccccc2n1 (stereo unspecified),-2,7,-17,14,22*,-9
C=CCN(CC=C)S(=O)(=O)c1ccc(C(=O)Nc2nnc(CSC)o2)cc1,-4,6,-15,5,-4,5
CN(C)CCCC1Sc2ccccc2Sc2ccccc21 (stereo unspecified),-3,-17,76*,-25,-33,26
c1ccc2sc(-c3ccncc3)nc2c1,-5,-3,-21,12,32*,28*
COc1cc(/C=N/NC(=O)C(=O)/C=C2\NC3(CCCC3)Cc3ccccc32)ccc1O,22*,3,-4,9,-5,5
CCN(CC)CCCNC(=O)C1CCC(CNS(=O)(=O)c2c(C)cc(C)cc2C)CC1 (stereo unspecified),-9,-8,6,-11,-2,5
CC1CCN(C(=O)c2ccc(NS(=O)(=O)c3ccccc3)cc2)CC1,1,-1,-5,7,-8,-3
CC(=C/C(=O)O)/C(=C/c1ccccc1)C(=O)O,-1,0,-13,10,-1,0
Cn1c(Cc2ccccc2)nnc1SCC(=O)c1ccc(Br)s1,-7,-6,22*,-24,-2,4
CCCC(=O)NC1=C(Cl)C(=O)c2ccccc2C1=O,14,20,31,-2,1,32*
CCOC(=O)N/N=C(\C)c1ccc(-n2cnnn2)cc1,-6,-4,-3,8,-11,1
SMILES,M1 ag,M5 ag,M1 antag,CHRM1 PAM,CHRM5 PAM,CHRM5 antagonist
Cc1ccc(S(=O)(=O)N2CCC(C(=O)OC3CCOC3=O)CC2)cc1C (stereo unspecified),-4,-3,1,3,-2,3
O=C(CSc1cn(Cc2cccc(F)c2)c2ccccc12)NCc1ccc(F)cc1,-5,3,31*,-13,-8,11
Cc1cc(NC(=O)CS(=O)(=O)c2cn(Cc3cccc(C(F)(F)F)c3)c3ccccc23)no1,18*,2,-8,7,-8,13
COc1ccc(OC)c(-c2c3cc(O)c(=O)cc-3oc3cc(O)c(O)cc23)c1,222*,55*,33*,-19,-13,12
COCCn1c(SCC(=O)NCc2ccc(F)cc2)nc2ccccc21,-7,0,-10,6,2,6
COc1ccc2c(c1)OC[C@H]1[C@H]2N2C(=O)c3cc(F)ccc3NC(=O)[C@@]2(C)[C@H]1c1ccccc1,-7,-6,83*,-30,-27,12
O=C(/C=C/c1ccc(F)cc1)NC(=S)N1CCN(c2ccccn2)CC1,-5,1,-33,20,19*,-11
CCOC(=O)[C@@H]1[C@H]2COc3cc(OC)ccc3[C@@H]2N2C(=O)N(c3cccc(C)c3)C(=O)[C@]12C,-3,4,0,2,-2,-5
CC(C)Nc1nnc(SCC(=O)Nc2ccc3c(c2)C(=O)c2ccccc2C3=O)s1,-2,6,31*,-17,-18,13
CC(=O)c1ccc(N2CCC(C(=O)O)CC2)cc1,-4,0,-3,6,-3,10
CCOC(=O)c1cc(C#N)c(SC)nc1C,-3,1,-13,9,5,11
CCOC(=O)C(Cc1ccc(NC(=O)/C(=C/c2ccc(OC(C)=O)cc2)NC(C)=O)cc1)N1C(=O)c2ccccc2C1=O (stereo unspecified),-2,3,27*,-7,-13,11
CC(C)CCC(CCN1CCCC1)c1ccc2c(c1)OCO2 (stereo unspecified),-7,-17,57*,-26,-31,21
COc1ccc(S(=O)(=O)N2CCCC2C(=O)Nc2ccc(C(C)=O)cc2)cc1 (stereo unspecified),-3,2,-8,12,-4,1
COc1ccc(CN2CCNC(=O)C2CC(=O)NCCCC2CCCC2)c(C)c1C (stereo unspecified),-3,-4,12,-3,-8,16
